This is an account of results in PubChem BioAssay.

Test [1] is described as follows: inhibitors of TNFa-induced NFkB p65 translocation, primary screen, imaging, HUVEC, MLSMR starter and 10KST1 sets (AID 438;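 active means inhibition above 20% together with a positive visual image hit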;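 further: compound added about 3h40 before a 20 min TNFalpha stimulation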;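 on inhibition: signal is the nuclear over cytoplasmic p65 intensity ratio per well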). Conditions: HUVEC TNFa-induced p65 nuclear translocation; cell count: measured here: nuclei count (cytotoxicity indicator), at 2.08 µM; inhibition: at 2 µM, stronger effect = higher value, 0% TNFa-plus-vehicle, 100% no-TNFa wells.
A short description of test [2]: inhibitors of mutant huntingtin aggregation, primary screen, imaging, exon1htt(103Q)mCFP cells, high-content imaging (AID 483).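 Further: compound exposure lasted 3 days before fixation.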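 On nuclei count: percent of the per-plate median nuclei count of sample wells.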 Conditions: exon1htt(103Q)mCFP cell line, aggregate imaging, at 2 µM; inhibition of aggregation: stronger effect = higher value; nuclei count: measured here: cell count, toxicity.
Test [3] is described as follows: inhibitors of E-selectin induction by TNFa, primary screen, imaging, HUVEC, immunofluorescence, MLSMR starter and 10KST1 sets (AID 487;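 active means visually confirmed hit in the image check and inhibition above 20%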;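 on inhibition: signal is fraction of cell area covered by stained E-selectin grains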;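 on nuclei count: 100% = median nuclei count of all wells on the same plate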). Conditions: HUVEC TNFalpha-induced E-selectin immunofluorescence imaging, at 2 µM; inhibition: stronger effect = higher value; nuclei count: measured here: cell number, toxicity.
The target of test [4] is Voltage-gated potassium channel subunit beta-2 (Rattus norvegicus) (UniProt P62483). Nature of the test: KvBeta enzyme negative modulators, primary screen, biochemical, NADPH fluorescence (AID 622;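 active means fluorescence slope higher than the sample average by over 3 SD, cut at about -0.22 in these data, passing the limit was not always enough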;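 further: slope of raw intensity against log time taken from 70 to 1610 s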). Conditions: recombinant KvBeta, 4-cyanobenzaldehyde reduction, at 10 µM, stronger effect = higher value.
For test [5] the target is unchanged. Nature of the test: KvBeta positive modulators, primary screen, biochemical, NADPH fluorescence (AID 623;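 active means NADPH fluorescence slope more negative than the mean of all samples by about 3 SD, 99.7% confidence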;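 further: fluorescence intensity change per second fitted from 20 to 320 s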). Conditions: Recombinant KvBeta, NADPH fluorescence decrease slope, 10 min; at 10 µM; stronger effect = lower value.
The target of test [6] is Muscarinic acetylcholine receptor M4 (Homo sapiens) (UniProt P08173). The test is described as follows: compounds altering M4/GIRK thallium flux, either direction, primary screen, M4 allosteric agonist project, cell-based, HEK293 M4/GIRK, BTC-AM (AID 625;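 active means fluorescence slope after compound addition differing from the mean of all tested samples at 99.7% confidence, mostly higher but some lower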;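 further: thallium influx through GIRK channels coupled to M4 in HEK293 cells with BTC-AM dye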). The following applies: at 10 µM, actives lie on both sides. The method, boiled down: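 Assay system: HEK293 cells with M4 receptor and GIRK channels / Controls: carbachol and DMSO controls / Schedule: 1 h dye loading, 2 min kinetic read / Technique: kinetic fluorescence with BTC-AM dye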

The nature of test [7]: inhibitors of Sendai virus-induced IRF3 signaling, primary screen, TLR/RLR signaling modifier project, cell-based, Sendai virus stimulus, luciferase, 10K MLSCN set (AID 602276;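 active means inhibition at or above 50% at 10 µM; inactive means inhibition below 50%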;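 further: firefly luciferase from ISG56 promoter only with Renilla not read in this screen; 0% = Sendai virus plus DMSO and 100% = medium plus DMSO without virus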). The following applies: HEK293 RL24 IRF3 luciferase reporter, at 10 µM, stronger effect = higher value.
The nature of test [8]: inhibitors of poly I:C-induced TLR3 signaling, primary screen, cell-based, poly I:C stimulus, luciferase, 10K MLSCN set (AID 602277;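 active means inhibition of the reporter signal at or above 50%; inactive means inhibition below 50%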). The following applies: HEK293-TLR3 RL24 IRF3 luciferase reporter, at 10 µM, stronger effect = higher value.

Calls of active or inactive are those of the source.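 How the source made its calls, unless noted: active means visual image review flags a hit and inhibition of aggregation exceeds 20%; inconclusive means visual hit but inhibition at or below 20%; inactive means no hit on visual image review.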

Voltage-gated potassium channel subunit beta-2 (Rattus norvegicus), sequence (P62483 whole entry, looked up): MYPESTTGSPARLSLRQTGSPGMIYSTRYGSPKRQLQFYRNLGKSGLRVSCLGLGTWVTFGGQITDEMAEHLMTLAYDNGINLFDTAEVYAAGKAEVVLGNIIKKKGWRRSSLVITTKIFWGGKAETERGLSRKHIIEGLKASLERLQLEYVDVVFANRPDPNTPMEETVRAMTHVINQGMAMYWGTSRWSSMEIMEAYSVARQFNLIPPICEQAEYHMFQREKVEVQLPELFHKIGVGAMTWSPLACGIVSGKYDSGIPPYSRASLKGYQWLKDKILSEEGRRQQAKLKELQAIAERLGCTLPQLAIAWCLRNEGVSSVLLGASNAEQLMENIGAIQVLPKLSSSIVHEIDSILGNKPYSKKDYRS
Muscarinic acetylcholine receptor M4 (Homo sapiens), sequence (P08173 whole entry, looked up): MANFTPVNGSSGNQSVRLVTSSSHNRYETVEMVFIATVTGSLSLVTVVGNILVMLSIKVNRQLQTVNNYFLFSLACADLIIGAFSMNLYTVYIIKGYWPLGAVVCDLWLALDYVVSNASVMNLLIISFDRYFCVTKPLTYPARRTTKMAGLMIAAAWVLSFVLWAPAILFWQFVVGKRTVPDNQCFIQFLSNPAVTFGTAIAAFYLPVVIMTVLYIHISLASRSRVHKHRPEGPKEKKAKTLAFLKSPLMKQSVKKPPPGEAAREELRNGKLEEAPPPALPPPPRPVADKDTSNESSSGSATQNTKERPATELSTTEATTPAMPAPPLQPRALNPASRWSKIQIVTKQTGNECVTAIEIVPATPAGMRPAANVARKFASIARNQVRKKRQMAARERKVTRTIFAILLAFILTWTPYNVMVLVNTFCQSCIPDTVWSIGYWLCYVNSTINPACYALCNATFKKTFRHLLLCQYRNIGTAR

Consider `Cc1cc(N2C(=O)C3C4C=CC(C4)C3C2=O)ccc1Br` (centres undefined), for which the cell count in test [1] was determined as 775. Besides, the inhibition was 18.7% (inactive) in test [1], 98.6% (active) in test [3], -31.9% (inactive) in test [7] and 100% (active) in test [8]. For the same molecule, the inhibition of aggregation in test [2] is 0.6% (inactive). In addition, the nuclei count in test [2] was found to be 110%; in test [3] it was 42%. Also, the fluorescence slope in test [4] was -0.502 (inactive); in test [6] it was 0.00619 (inactive). For the same molecule, in test [5], the NADPH fluorescence slope is -5.3e-05 (inactive).

`COc1ccc(N2CCN(c3ncnc4c3cnn4-c3ccc(C)cc3C)CC2)cc1`: the cell count in test [1] is 683. Also, the inhibition in test [1] is -10.9% (inactive); in test [3], -33.1% (inactive); in test [7], 5.2% (inactive); in test [8] it was -20.2% (inactive). In test [2], the inhibition of aggregation is -20.3% (inactive). Besides, the nuclei count turned out to be 117% in test [2] and 98% in test [3]. The figures for the fluorescence slope in test [4] and in test [6] were -0.558 (inactive) and 0.00551 (inactive), respectively. The NADPH fluorescence slope in test [5] is -4.3e-05 (inactive).

`Cc1ccc(C)c(N2CCN(C(=O)c3ccc(CS(=O)(=O)c4ccccc4C)o3)CC2)c1`: the cell count in test [1] came to 555. Besides, the inhibition in test [1] is -15.1% (inactive); in test [3], -45.9% (inactive); in test [7], 11.1% (inactive); in test [8], 45.6% (inactive). Further, the inhibition of aggregation in test [2] was 12.7% (inactive). The nuclei count was determined as 95.8% in test [2] and 125% in test [3]. Further, the fluorescence slope in test [4] is -0.555 (inactive); in test [6], 0.00481 (inactive). In addition, the NADPH fluorescence slope in test [5] is 4.4e-05 (inactive).

On to `COc1ccc(OCCCC(=O)Nc2ccc3c(c2)OCCO3)cc1`, for which the cell count in test [1] is 467. Also, the inhibition in test [1] was 10.1% (inactive); in test [3], -237% (inactive); in test [7], -5.01% (inactive); in test [8] it was -17.3% (inactive). In test [2], the inhibition of aggregation is -6.5% (inactive). Also, the nuclei count in test [2] amounted to 104%; in test [3], 140%. Besides, the fluorescence slope in test [4] was -0.299 (inactive); in test [6], 0.00647 (inactive). The NADPH fluorescence slope in test [5] is -2.2e-05 (inactive).

In the case of `COc1ccc2cc(C#N)c(NC(C)C)nc2c1`, the cell count in test [1] was determined as 481. Besides, the inhibition in test [1] was 3.6% (inactive); in test [3], -23.1% (inactive); in test [7], 8% (inactive); in test [8], 23% (inactive). Also, the inhibition of aggregation in test [2] is -25.6% (inactive). Besides, the nuclei count in test [2] is 96.4%; in test [3] it was 108%. In addition, the fluorescence slope was -0.495 (inactive) in test [4] and 0.00581 (inactive) in test [6]. The NADPH fluorescence slope in test [5] is -0.000141 (inactive).

As for `O=C(Cn1ccc2ccccc2c1=O)NCCC(=O)N1CCN(C(=O)c2ccco2)CC1`, the cell count in test [1] was found to be 397. In addition, the inhibition in test [1] was -14.1% (inactive); in test [3], 9.4% (inactive); in test [7], -0.7% (inactive); in test [8] it was 6.13% (inactive). Moreover, the inhibition of aggregation in test [2] was 11.3% (inactive). In addition, the figures for the nuclei count in test [2] and in test [3] were 98.1% and 97.8%, respectively. Moreover, the fluorescence slope in test [4] was -0.503 (inactive); in test [6], 0.00733 (inactive). Moreover, the NADPH fluorescence slope in test [5] was 0.000132 (inactive).

With `Nc1c(C(=O)NCCc2ccccc2)nnn1Cc1ccccc1`, the cell count in test [1] amounted to 564. Further, the inhibition in test [1] was 4.8% (inactive); in test [3] it was -6.5% (inactive); in test [7] it was -11.8% (inactive); in test [8], -13.7% (inactive). In addition, in test [2], the inhibition of aggregation is 24.6% (inactive). Moreover, the nuclei count in test [2] is 69.8%; in test [3], 98.3%. For the same molecule, the fluorescence slope in test [4] is -0.571 (inactive); in test [6] it was 0.00544 (inactive). Further, in test [5], the NADPH fluorescence slope was -4.3e-05 (inactive).

On to `Cc1sc2c(c1C)CN(C1CC(C)(C)NC(C)(C)C1)CN2C(=O)c1ccco1`, for which the cell count in test [1] turned out to be 307. Also, the inhibition in test [1] is 10.6% (inactive); in test [3] it was -5% (inactive); in test [7], -1.32% (inactive); in test [8], -7.67% (inactive). Also, the inhibition of aggregation in test [2] is 2% (inactive). Besides, the nuclei count is 91.5% in test [2] and 105% in test [3]. The values for the fluorescence slope in test [4] and in test [6] were -0.377 (inactive) and 0.00444 (inactive), respectively. The NADPH fluorescence slope in test [5] was -2.6e-05 (inactive).

Turning to `Cc1cc2oc(=O)cc(CN3CCCCC3)c2cc1C(C)C`, in test [1], the cell count is 366. Besides, the inhibition is -3.9% (inactive) in test [1], 67.8% (active) in test [3], 10.7% (inactive) in test [7] and 40.9% (inactive) in test [8]. Also, the inhibition of aggregation in test [2] was -20.2% (inactive). Moreover, the nuclei count is 91.1% in test [2] and 56.9% in test [3]. Besides, the fluorescence slope is -0.56 (inactive) in test [4] and 0.0051 (inactive) in test [6]. Besides, the NADPH fluorescence slope in test [5] was -2.5e-05 (inactive).

As to `Nc1nc(CSCc2ccccc2)nc(N2CCOCC2)n1`, in test [1], the cell count is 685. The inhibition in test [1] is 0.8% (inactive); in test [3], 17.1% (inactive); in test [7], -22.6% (inactive); in test [8], -81.5% (inactive). For the same molecule, the inhibition of aggregation in test [2] is -6.3% (inactive). Also, the values for the nuclei count in test [2] and in test [3] were 95.4% and 104%, respectively. For the same molecule, the results for the fluorescence slope in test [4] and in test [6] were -0.262 (inactive) and 0.0049 (inactive), respectively. Further, the NADPH fluorescence slope in test [5] is -1.3e-05 (inactive).

As to `Cc1c(NC(=O)c2cnn3c2NC(c2ccco2)CC3C(F)(F)F)c(=O)n(-c2ccccc2)n1C` (centres undefined), the cell count in test [1] was determined as 436. Moreover, the inhibition in test [1] was -1% (inactive); in test [3], -27.3% (inactive); in test [7] it was 15.2% (inactive); in test [8], 18.8% (inactive). Also, in test [2], the inhibition of aggregation was 2.9% (inactive). Besides, the nuclei count in test [2] was determined as 101%; in test [3], 115%. Besides, the fluorescence slope in test [4] was -0.557 (inactive); in test [6], 0.00692 (inactive). In test [5], the NADPH fluorescence slope was -2.6e-05 (inactive).

Turning to `COc1ccccc1Nc1nc(N)nc(CSc2nccc(C)n2)n1`, the cell count in test [1] is 701. The inhibition in test [1] is -8.6% (inactive); in test [3], 28.3% (inactive); in test [7], 11.6% (inactive); in test [8], 5.69% (inactive). For the same molecule, in test [2], the inhibition of aggregation is -9.5% (inactive). The results for the nuclei count in test [2] and in test [3] were 99.9% and 112%, respectively. For the same molecule, the figures for the fluorescence slope in test [4] and in test [6] were -0.546 (inactive) and 0.00561 (inactive), respectively. Further, the NADPH fluorescence slope in test [5] was 4.7e-05 (inactive).

For `COc1ccc(S(=O)(=O)N(C)c2ccc(C(=O)N3CCOCC3)cc2)cc1`, the cell count in test [1] came out at 321. Besides, the inhibition in test [1] was -2.9% (inactive); in test [3] it was -106% (inactive); in test [7], 14.9% (inactive); in test [8], 16.7% (inactive). Besides, in test [2], the inhibition of aggregation was -6.7% (inactive). Besides, the nuclei count in test [2] worked out at 105%; in test [3], 129%. For the same molecule, the fluorescence slope in test [4] was -0.515 (inactive); in test [6], 0.00412 (inactive). The NADPH fluorescence slope in test [5] was -0.000149 (inactive).

As to `Cc1c(NC(=O)C(C)OC(=O)C(NC(=O)c2ccco2)C(C)C)c(=O)n(-c2ccccc2)n1C` (centres undefined), the cell count in test [1] amounted to 419. Further, the inhibition in test [1] is -8% (inactive); in test [3], -25.3% (inactive); in test [7], 10.2% (inactive); in test [8], 14.1% (inactive). Also, the inhibition of aggregation in test [2] is -12.5% (inactive). Besides, the nuclei count in test [2] worked out at 105%; in test [3] it was 106%. The fluorescence slope in test [4] was -0.276 (inactive); in test [6] it was 0.00712 (inactive). For the same molecule, the NADPH fluorescence slope in test [5] is -5.3e-05 (inactive).
